ChEMBL document CHEMBL4138147, “Discovery of a fluorescent probe with HDAC6 selective inhibition” (Eur J Med Chem, 2017)
pIC50: −log10 of the molar value. The source made the active and inactive calls. The calls are words filed in the database; no cut-off is given here.

What was measured:
Histone deacetylase 2 = Histone deacetylase 2 (Homo sapiens, UniProt Q92769); assay: Inhibition of human recombinant full-length C-terminal GST-tagged HDAC2 expressed in baculovirus infected Sf9 cells using Boc-Lys(acetyl)-AMC as substrate after 30 mins by fluorescence assay; type: cell-based
Histone deacetylase 2, sequence (Q92769 whole entry, the tested form may be a part): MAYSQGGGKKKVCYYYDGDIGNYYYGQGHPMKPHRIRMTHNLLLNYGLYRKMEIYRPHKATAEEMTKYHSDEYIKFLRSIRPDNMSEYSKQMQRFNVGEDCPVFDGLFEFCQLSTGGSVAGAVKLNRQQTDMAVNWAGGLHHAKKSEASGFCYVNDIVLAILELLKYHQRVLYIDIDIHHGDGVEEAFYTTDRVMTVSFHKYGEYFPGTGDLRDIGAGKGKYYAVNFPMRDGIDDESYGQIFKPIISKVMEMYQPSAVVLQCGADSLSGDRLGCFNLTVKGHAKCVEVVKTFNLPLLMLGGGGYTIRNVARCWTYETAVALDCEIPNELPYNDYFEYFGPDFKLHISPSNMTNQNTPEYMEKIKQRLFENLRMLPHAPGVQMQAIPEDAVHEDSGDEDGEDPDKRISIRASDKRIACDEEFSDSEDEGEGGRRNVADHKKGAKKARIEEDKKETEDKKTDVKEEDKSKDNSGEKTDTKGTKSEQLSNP

Histone deacetylase 1 = Histone deacetylase 1 (Homo sapiens, UniProt Q13547); assay: Inhibition of human recombinant full-length HDAC1 (1 to 482 residues) expressed in baculovirus using Boc-Lys(acetyl)-AMC as substrate after 30 mins by fluorescence assay
Histone deacetylase 1, sequence (Q13547 whole entry, the tested form may be a part): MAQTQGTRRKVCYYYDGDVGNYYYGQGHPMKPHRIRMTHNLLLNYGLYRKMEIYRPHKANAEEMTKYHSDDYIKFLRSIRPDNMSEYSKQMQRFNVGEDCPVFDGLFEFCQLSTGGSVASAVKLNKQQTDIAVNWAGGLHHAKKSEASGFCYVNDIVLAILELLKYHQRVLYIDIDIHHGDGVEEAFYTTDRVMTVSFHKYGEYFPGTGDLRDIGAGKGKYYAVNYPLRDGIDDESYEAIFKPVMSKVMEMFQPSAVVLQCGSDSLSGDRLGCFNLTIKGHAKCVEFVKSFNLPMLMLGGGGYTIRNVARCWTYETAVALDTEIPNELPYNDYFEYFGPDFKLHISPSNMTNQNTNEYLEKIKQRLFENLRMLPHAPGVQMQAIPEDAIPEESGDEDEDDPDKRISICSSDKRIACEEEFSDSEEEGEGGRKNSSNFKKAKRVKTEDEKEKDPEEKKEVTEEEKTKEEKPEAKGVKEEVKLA

[1] = molecular target: Histone deacetylase 1/2/3 (Homo sapiens) (UniProt Q13547+O15379+Q92769); settings: A549, at 500 nM
Histone deacetylase 3 = Histone deacetylase 3 (Homo sapiens, UniProt O15379); assay: Inhibition of human recombinant full-length C-terminal GST-tagged HDAC3 expressed in baculovirus infected Sf9 cells using Boc-Lys(acetyl)-AMC as substrate after 30 mins by fluorescence assay
Histone deacetylase 3, sequence (O15379 whole entry): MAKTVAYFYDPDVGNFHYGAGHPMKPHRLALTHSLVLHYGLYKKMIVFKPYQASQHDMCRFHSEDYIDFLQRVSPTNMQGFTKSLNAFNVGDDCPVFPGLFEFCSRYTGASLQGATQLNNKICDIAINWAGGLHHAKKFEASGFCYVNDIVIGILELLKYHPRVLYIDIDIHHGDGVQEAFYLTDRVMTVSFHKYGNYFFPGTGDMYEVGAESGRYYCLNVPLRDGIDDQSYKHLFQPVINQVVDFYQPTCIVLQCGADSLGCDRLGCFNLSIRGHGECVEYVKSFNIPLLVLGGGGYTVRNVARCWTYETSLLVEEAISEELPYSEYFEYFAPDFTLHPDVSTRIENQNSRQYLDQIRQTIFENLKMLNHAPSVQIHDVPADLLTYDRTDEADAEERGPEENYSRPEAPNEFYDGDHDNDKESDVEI

[2] = molecular target: T1, Protein deacetylase HDAC6 (Homo sapiens, UniProt Q9UBN7); assay: Inhibition of human recombinant full-length HDAC6 expressed in baculovirus infected Sf9 cells using Boc-Lys(acetyl)-AMC as substrate after 30 mins by fluorescence assay
T1 sequence (Q9UBN7 whole entry): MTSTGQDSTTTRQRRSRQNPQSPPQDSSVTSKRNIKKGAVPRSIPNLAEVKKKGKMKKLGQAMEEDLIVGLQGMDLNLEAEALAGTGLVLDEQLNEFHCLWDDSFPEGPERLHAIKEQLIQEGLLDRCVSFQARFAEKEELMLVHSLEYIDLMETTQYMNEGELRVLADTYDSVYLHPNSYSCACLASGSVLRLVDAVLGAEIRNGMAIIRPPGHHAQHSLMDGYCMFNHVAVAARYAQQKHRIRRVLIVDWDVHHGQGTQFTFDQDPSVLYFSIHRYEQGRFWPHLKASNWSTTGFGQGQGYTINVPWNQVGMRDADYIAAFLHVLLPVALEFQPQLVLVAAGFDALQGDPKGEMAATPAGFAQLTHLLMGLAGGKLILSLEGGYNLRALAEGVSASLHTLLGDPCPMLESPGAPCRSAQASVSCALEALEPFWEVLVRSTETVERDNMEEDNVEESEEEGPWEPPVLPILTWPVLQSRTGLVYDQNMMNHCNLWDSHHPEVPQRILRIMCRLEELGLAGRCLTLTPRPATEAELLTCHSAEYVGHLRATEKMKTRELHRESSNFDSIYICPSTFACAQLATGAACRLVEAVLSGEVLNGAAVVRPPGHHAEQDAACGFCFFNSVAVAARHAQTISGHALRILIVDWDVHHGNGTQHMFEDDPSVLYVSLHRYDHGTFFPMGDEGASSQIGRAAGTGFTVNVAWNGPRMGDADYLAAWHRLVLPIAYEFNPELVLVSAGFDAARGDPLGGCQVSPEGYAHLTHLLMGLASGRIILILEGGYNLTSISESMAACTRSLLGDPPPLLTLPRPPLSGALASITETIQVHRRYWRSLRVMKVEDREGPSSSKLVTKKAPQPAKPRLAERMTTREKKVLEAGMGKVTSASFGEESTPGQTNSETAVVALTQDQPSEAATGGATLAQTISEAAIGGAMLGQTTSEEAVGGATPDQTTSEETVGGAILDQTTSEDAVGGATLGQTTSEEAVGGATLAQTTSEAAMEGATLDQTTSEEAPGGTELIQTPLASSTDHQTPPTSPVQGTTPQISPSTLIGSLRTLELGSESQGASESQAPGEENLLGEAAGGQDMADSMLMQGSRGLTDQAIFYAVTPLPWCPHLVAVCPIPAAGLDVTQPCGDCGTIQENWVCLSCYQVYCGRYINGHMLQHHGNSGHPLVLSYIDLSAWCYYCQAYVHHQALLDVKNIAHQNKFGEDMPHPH

[3] = molecular target: T2, Protein deacetylase HDAC6 (Homo sapiens) (UniProt Q9UBN7); assay: (§1) Binding affinity to HDAC6 in aggresomes of human A549 cells assessed as formation of aggresome-like structures at 2 uM added after 24 hrs pre-treatment with MG132 followed by compound addition measured after 2 hrs by fluorescence staining-based confocal microscopic analysis
T2 sequence (whole entry): T1 sequence (Q9UBN7 whole entry)
Method in brief: (§2)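 A549 cells (DMEM, 10% FBS, 37 °C, 5% CO2) given DMSO or 5 μM MG132 for 24 h, fixed in 4% formaldehyde/PBS 20 min, then stained with 2 μM compound in PBS for 2 h. For antibody co-staining, cells were permeabilized with 0.1% Triton X-100, BSA-blocked, and probed overnight at 4 °C with anti-HDAC6 or anti-ubiquitin antibody plus Alexa 647 secondary before the compound. Confocal imaging: compound ex 405/em 500–600 nm; antibody ex 633/em 650–750 nm.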

[4] = Drug uptake in cytoplasm of human A549 cells assessed as diffused staining in cytoplasm at 2 uM added after 24 hrs pre-treatment with DMSO followed by compound addition measured after 2 hrs by fluorescence staining-based confocal microscopic analysis; type: ADME, subcellular; settings: a549, 24 h; method in brief: as §2
Histone deacetylase 8 = molecular target: T3, Histone deacetylase 8 (Homo sapiens, UniProt Q9BY41); assay: Inhibition of HDAC8 (unknown origin) using Boc-Lys(acetyl)-AMC as substrate after 30 mins by fluorescence assay
T3 sequence (Q9BY41 whole entry): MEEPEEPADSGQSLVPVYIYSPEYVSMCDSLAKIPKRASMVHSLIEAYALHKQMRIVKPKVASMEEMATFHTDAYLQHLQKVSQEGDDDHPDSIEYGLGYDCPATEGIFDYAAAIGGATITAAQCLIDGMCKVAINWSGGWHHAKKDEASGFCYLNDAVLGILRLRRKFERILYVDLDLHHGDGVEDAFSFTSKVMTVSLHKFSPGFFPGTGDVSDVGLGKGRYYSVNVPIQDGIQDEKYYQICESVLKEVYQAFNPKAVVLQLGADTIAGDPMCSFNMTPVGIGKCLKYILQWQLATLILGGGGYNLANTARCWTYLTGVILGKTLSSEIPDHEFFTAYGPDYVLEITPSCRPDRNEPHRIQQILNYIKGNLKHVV
Method in brief: (§3)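 The HDAC isoform was incubated with substrate and compound (from a 10% DMSO dilution, 5 μL into a 50 μL reaction) at 37 °C for 30 min. The reaction was stopped with developer containing trypsin and TSA.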

Histone deacetylase 11 = molecular target: T4, Histone deacetylase 11 (Homo sapiens, UniProt Q96DB2); assay: Inhibition of HDAC11 (unknown origin) using Boc-Lys(acetyl)-AMC as substrate after 30 mins by fluorescence assay; method in brief: as §3
T4 sequence (Q96DB2 whole entry): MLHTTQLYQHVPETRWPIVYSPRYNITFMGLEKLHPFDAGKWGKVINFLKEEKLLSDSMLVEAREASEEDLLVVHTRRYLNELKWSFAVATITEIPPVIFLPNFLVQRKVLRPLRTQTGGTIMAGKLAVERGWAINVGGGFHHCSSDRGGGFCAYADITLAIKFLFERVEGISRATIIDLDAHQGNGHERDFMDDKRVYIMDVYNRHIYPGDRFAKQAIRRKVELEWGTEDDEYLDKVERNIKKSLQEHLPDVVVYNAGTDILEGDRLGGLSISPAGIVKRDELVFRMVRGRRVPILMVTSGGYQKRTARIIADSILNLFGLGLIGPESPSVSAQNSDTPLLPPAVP

[5] = molecular target: T5, Polyamine deacetylase HDAC10 (Homo sapiens, UniProt Q969S8); assay: Inhibition of HDAC10 (unknown origin) using Boc-Lys(acetyl)-AMC as substrate after 30 mins by fluorescence assay; method in brief: as §3
T5 sequence (Q969S8 whole entry): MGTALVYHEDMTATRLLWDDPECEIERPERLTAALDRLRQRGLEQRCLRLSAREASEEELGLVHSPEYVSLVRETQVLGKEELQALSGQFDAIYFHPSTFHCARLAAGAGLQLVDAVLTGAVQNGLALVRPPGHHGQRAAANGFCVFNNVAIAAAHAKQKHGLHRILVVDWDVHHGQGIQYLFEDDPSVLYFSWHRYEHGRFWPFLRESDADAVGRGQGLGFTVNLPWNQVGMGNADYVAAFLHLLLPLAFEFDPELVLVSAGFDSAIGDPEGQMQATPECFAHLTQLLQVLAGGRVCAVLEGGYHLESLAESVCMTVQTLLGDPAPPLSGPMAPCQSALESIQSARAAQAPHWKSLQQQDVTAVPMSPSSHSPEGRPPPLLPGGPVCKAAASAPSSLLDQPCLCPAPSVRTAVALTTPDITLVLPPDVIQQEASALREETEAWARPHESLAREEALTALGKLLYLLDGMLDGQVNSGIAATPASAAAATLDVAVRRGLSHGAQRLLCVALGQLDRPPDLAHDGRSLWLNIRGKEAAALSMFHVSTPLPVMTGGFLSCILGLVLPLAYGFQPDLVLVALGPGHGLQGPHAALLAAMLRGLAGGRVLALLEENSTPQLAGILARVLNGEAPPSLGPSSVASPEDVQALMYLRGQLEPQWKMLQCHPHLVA

Histone deacetylase 7 = molecular target: T6, Histone deacetylase 7 (Homo sapiens, UniProt Q8WUI4); assay: Inhibition of HDAC7 (unknown origin) using Boc-Lys(acetyl)-AMC as substrate after 30 mins by fluorescence assay
T6 sequence (Q8WUI4 whole entry): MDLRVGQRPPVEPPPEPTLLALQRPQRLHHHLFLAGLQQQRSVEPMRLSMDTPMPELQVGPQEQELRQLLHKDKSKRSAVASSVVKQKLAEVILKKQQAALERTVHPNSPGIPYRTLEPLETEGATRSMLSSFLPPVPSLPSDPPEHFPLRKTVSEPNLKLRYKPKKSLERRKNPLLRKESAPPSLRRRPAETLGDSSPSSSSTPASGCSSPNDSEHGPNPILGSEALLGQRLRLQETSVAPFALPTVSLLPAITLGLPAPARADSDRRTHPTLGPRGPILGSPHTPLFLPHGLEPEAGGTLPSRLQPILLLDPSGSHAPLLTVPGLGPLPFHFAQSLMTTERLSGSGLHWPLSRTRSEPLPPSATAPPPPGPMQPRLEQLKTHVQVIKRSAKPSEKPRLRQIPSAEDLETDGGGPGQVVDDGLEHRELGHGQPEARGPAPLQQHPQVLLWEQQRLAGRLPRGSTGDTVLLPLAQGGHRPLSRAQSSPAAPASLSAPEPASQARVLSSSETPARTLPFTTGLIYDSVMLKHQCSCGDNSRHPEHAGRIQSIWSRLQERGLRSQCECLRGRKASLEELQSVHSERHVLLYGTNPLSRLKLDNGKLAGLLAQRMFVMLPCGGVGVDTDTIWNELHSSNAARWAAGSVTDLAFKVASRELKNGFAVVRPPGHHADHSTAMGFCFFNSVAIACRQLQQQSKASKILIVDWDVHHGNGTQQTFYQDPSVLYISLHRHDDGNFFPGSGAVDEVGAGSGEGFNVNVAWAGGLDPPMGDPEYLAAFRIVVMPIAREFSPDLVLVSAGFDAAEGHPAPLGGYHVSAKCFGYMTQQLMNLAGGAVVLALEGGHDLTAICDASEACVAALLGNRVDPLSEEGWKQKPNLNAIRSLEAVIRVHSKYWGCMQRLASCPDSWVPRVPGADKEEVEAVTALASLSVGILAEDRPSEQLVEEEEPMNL

Histone deacetylase 5 = Histone deacetylase 5 (Homo sapiens, UniProt Q9UQL6); assay: Inhibition of HDAC5 (unknown origin) using Boc-Lys(acetyl)-AMC as substrate after 30 mins by fluorescence assay; method in brief: as §3
Histone deacetylase 5, sequence (Q9UQL6 whole entry): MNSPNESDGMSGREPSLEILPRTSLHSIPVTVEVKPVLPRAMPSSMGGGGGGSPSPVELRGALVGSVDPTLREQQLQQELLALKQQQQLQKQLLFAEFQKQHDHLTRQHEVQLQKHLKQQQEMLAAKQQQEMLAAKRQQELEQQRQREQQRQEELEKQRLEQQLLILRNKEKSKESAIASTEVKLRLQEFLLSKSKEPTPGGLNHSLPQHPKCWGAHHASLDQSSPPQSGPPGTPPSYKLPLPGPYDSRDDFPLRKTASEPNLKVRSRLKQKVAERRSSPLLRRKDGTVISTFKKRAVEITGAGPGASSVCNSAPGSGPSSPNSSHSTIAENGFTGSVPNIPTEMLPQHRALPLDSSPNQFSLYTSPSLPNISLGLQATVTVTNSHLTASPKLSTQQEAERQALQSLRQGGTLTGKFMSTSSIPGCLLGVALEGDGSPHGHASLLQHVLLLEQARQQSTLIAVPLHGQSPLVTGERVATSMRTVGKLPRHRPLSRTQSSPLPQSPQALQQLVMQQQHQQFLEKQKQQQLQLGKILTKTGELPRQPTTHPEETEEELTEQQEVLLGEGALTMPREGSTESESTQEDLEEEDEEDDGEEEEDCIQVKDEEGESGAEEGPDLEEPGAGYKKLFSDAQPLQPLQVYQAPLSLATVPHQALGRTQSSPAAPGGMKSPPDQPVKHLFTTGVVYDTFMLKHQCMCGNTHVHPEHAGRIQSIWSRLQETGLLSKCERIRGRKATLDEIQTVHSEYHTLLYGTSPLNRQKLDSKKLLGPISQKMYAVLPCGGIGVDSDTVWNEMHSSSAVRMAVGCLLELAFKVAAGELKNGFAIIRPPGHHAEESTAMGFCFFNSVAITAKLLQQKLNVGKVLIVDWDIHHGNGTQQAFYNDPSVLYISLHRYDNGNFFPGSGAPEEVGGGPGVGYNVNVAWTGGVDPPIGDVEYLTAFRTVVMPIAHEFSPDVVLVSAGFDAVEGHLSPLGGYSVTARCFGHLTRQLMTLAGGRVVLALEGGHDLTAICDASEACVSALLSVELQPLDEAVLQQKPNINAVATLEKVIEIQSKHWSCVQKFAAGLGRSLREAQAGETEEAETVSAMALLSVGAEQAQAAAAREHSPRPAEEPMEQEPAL

[6] = molecular target: T2, Protein deacetylase HDAC6 (Homo sapiens); assay: as §1, with “induction of co-localization” for “formation”, “structures with polyubiquitin” for “structures”; method in brief: as §2
Histone deacetylase 4 = Histone deacetylase 4 (Homo sapiens, UniProt P56524); assay: Inhibition of HDAC4 (unknown origin) using Boc-Lys(acetyl)-AMC as substrate after 30 mins by fluorescence assay; method in brief: as §3
Histone deacetylase 4, sequence (P56524 whole entry): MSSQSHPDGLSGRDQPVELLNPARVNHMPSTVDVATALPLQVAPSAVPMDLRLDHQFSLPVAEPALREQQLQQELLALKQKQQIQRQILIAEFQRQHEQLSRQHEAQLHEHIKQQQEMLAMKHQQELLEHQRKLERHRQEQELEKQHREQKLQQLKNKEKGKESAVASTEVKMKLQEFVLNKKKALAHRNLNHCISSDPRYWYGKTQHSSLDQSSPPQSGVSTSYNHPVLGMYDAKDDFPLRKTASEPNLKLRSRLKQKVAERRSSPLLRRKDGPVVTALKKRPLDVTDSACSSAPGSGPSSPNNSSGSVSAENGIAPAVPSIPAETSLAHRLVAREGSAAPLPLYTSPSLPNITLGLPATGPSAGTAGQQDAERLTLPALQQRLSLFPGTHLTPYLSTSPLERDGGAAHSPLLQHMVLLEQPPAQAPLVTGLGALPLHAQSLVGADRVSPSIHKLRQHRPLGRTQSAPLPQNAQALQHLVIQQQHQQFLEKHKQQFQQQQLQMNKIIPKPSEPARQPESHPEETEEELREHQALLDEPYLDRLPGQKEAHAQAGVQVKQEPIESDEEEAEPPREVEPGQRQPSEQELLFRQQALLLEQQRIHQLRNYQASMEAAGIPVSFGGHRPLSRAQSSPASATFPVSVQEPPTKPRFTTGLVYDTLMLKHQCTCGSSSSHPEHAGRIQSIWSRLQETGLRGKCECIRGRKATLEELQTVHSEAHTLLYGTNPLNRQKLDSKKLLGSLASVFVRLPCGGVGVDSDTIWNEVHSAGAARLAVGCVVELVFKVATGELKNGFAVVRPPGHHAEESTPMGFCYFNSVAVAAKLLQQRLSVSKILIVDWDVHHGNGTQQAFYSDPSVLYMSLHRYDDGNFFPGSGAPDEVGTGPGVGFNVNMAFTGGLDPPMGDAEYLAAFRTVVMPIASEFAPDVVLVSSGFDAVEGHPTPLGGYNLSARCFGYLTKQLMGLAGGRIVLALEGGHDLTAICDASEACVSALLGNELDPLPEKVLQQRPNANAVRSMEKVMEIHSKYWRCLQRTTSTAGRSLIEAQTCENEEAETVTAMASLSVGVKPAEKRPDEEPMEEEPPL

[7] = molecular target: T2, Protein deacetylase HDAC6 (Homo sapiens); assay: Binding affinity to HDAC6 in aggresomes of human A549 cells assessed as relocation of compound to single bright juxtanuclear structure at 2 uM added after 24 hrs pre-treatment with MG132 followed by compound addition measured after 2 hrs by fluorescence staining-based confocal microscopic analysis; method in brief: as §2
[8] = Drug uptake in human A549 cells assessed as intracellular distribution at 2 uM added after 24 hrs pre-treatment with MG132 followed by compound addition measured after 2 hrs by fluorescence staining-based confocal microscopic analysis; type: ADME, cell-based; settings: a549, 24 h; method in brief: as §2
Histone deacetylase 9 = Histone deacetylase 9 (Homo sapiens, UniProt Q9UKV0); assay: Inhibition of HDAC9 (unknown origin) using Boc-Lys(acetyl)-AMC as substrate after 30 mins by fluorescence assay; method in brief: as §3
Histone deacetylase 9, sequence (Q9UKV0 whole entry): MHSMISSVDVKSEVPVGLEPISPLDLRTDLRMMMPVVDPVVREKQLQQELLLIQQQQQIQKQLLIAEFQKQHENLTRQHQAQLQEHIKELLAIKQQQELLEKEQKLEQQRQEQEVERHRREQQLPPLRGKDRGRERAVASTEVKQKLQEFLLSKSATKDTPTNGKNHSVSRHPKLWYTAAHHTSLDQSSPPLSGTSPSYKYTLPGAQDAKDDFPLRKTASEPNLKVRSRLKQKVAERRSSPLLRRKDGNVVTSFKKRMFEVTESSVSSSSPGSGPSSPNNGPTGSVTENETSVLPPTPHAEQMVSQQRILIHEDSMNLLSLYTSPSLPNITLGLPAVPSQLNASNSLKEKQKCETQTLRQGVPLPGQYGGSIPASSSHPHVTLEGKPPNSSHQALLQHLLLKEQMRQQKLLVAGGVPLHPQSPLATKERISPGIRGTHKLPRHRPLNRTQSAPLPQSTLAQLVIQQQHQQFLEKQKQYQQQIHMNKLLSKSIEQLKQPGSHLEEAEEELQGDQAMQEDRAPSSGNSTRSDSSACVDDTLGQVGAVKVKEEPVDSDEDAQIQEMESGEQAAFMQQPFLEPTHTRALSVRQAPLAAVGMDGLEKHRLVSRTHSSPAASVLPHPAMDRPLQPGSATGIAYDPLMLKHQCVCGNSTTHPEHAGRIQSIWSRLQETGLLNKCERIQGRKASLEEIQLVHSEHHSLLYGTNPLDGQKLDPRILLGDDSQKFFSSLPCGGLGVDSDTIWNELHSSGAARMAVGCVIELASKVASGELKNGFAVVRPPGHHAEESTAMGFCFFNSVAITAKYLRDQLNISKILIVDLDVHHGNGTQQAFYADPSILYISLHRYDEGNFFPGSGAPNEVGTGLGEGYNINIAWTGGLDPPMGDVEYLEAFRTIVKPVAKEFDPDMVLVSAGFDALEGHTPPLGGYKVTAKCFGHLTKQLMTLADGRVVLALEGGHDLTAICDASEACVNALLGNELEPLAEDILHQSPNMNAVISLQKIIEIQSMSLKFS

O=C(NO)c1ccc(CN2C(=O)c3cccc4c(N5CCOCC5)ccc(c34)C2=O)cc1
pIC50 (Histone deacetylase 2): 7.01 | pIC50 (Histone deacetylase 1): 7.44 | inhibition [1]: Active | pIC50 (Histone deacetylase 3): 7.95 | pIC50 [2]: 8.57 | Activity [3]: inactive

O=C(CCCCCN1C(=O)c2cccc3c(N4CCOCC4)ccc(c23)C1=O)NO
pIC50 (Histone deacetylase 2): 7.59 | pIC50 (Histone deacetylase 1): 8.28 | pIC50 (Histone deacetylase 3): 8.58 | pIC50 [2]: 9.19 | Activity [3]: inactive

O=C(NO)c1ccc(CCN2C(=O)c3cccc4c(N5CCOCC5)ccc(c34)C2=O)cc1
Drug uptake [4]: Active | pIC50 (Histone deacetylase 8): 5.52 | pIC50 (Histone deacetylase 11): < 5.00 | pIC50 [5]: 5.73 | pIC50 (Histone deacetylase 2): < 4.00 | pIC50 (Histone deacetylase 1): < 4.70 | inhibition [1]: inactive | pIC50 (Histone deacetylase 7): < 4.00 | pIC50 (Histone deacetylase 3): < 4.52 | pIC50 (Histone deacetylase 5): < 4.00 | pIC50 [2]: 6.86 | Activity [6]: Active | pIC50 (Histone deacetylase 4): < 4.00 | Activity [7]: Active | Drug uptake [8]: Active | Activity [3]: Active | pIC50 (Histone deacetylase 9): < 4.52
